# SUMO Mot1 rescue = inhibitors of SUMOylation pathway: yeast Mot1-301 growth rescue; 1% of 320,000 active; S. cerevisiae Mot1-301 growth rescue, ATP luminescence, 38.5C; percent above DMSO median, 100 means doubled; growth rescue, % at 18.8 µM;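 active means every valid replicate shows activation above 250% relative to neutral control wells; inactive means the rest, any valid replicate at or below 250%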;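 further: OY570 slx delta 5 strain wells were the positive control but not used for scaling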
# CSC inhib = blocks cancer stem cells. cancer stem cell-like cells viability, luminescence. inhibition, % at 7.5 µM. 1.1% of 300,000 active. AID 2717; in the data active means inhibition above about 75%; tested in HMLE shEcad cells
# WT yeast gro inh = growth inhibition of WT yeast, mitochondrial fusion screen. inhibition, % at 10 µM. mitochondrial fusion phenotypic screen, WT strain. AID 1362. 2.1% of 190,000 active; in the data active means inhibition above about 58%; tested in S. cerevisiae
# Efflux pump mplx = inhibitors of Candida antifungal efflux pumps expressed in yeast. S. cerevisiae Candida pump triplex, Nile Red efflux. inhibition, % at 10 µM. 0.44% of 330,000 active;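 active means plate passing quality check with inhibition over a set limit, or well fluorescence over plate mean plus 4 SD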;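 further: Nile Red retained in pooled yeast measured as flow cytometry median fluorescence; 0% = buffer negative control and 100% = Enniatin B positive control; higher means more Nile Red kept so more efflux inhibition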
# T cruzi repl = blocks replication of Trypanosoma cruzi. inhibition, % (no concentration beside the values). 1.4% of 300,000 active. T. cruzi beta-gal in NIH3T3, luminescence, 90 h;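 active means mean inhibition across valid replicates above about 55%, limit read from the data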;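 further: signal also drops with host cell toxicity which is not excluded here; 0% = plate median of DMSO wells and 100% = zero luminescence signal; higher percent means less beta-gal luminescence so fewer parasites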
#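 System: NIH/3T3 fibroblasts plus reporter T. cruzi. Medium: DMEM plus 2% FBS. Probe or stimulus: 5000 reporter trypomastigotes per well. Compound: single 50 nL compound addition per well in DMSO. Incubation: co-culture of at least 90 h after 3 h attachment. Detection: GalScreen β-gal luminescence, detergent lysis, 60 min. Evaluation: parasite load inhibition, %.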
# Beta cell apopt = beta cell apoptosis inhibition. INS-1E cytokine-induced death, ATP luminescence, 48 h; percent of positive-control rescue, neutral wells zero. protection from apoptosis, % (no concentration beside the values). 0.8% of 300,000 active;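 active means Every replicate reaches about 75%, or at least half do and their mean reaches it too, limit read from the data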;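 further: 0% = cytokine-treated negative control wells and 100% = positive control rescue; higher means more ATP so stronger rescue from cytokine killing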
# Numbers without * were called inactive; nt = no result given. The list is not random: actives were taken first. Their share in the collection is about 4.8%.
SMILES,SUMO Mot1 rescue,CSC inhib,WT yeast gro inh,Efflux pump mplx,T cruzi repl,Beta cell apopt
O=C(NC1CCN(Cc2ccccc2)CC1)C1CCN(S(=O)(=O)c2ccc(Cl)cc2)CC1,1,nt,nt,0,47,22
Cc1cc(Cl)ccc1C(=O)C1CCCN(C(=O)CN2CCOC2=O)C1 (configuration not stated),-3,-12,nt,-2,5,-13
COC(=O)[C@]1(Cc2ccccc2)N[C@H](CN(C)C(=O)Nc2ccc(Cl)cc2)[C@@H]2C(=O)N(C)C(=O)[C@@H]21,nt,nt,nt,0,nt,nt
O/N=C/c1ccnc(SCc2ccc(Cl)cc2)n1,4,80*,nt,0,nt,nt
COc1ccccc1NC(=O)C1CC(O)CN1C(=O)Oc1ccccc1 (configuration not stated),3,nt,nt,0,-4,-2
O=S(=O)(NCc1cn2ccccc2n1)c1cc(F)ccc1F,7,nt,-1,0,-16,-8
O=P(O)(CN1CCCCC1)C1CCCCC1O (configuration not stated),nt,nt,18,nt,nt,nt
CCOc1ccc(C(=O)NCC(=O)OCc2csc(-c3ccccc3)n2)cc1,-5,17,-10,0,-12,3
Cc1cc(NC(=O)c2ccccc2-c2ccccc2)ccc1Br,156,15,72*,0,29,10
CCCCc1ccc(NC(=O)CSc2nc(=O)n(CCN(CC)CC)c3c2CCC3)cc1,-5,80*,nt,0,20,8
CC(=O)N1c2ccc(S(=O)(=O)N3CCCCC3)cc2CC1C(=O)NCc1ccc(N(C)C)cc1 (configuration not stated),10,-8,nt,0,-10,-3
COc1ccc(-n2c(Cc3cccn3C)nnc2SCC(=O)Nc2ccc(F)cc2F)cc1,-26,-1,-16,0,-6,-2
Cc1cc(N2CCN(C(=O)c3ccco3)CC2)n2ncnc2n1,20,-6,-14,0,-3,-1
COc1ccc(C(=O)Cn2cc[n+](C)c2)cc1,8,-10,nt,0,-4,-4
Cc1cccc(NC2=C(NC(=O)c3ccccc3)C(=O)c3ccccc3C2=O)c1,13,16,33,0,-4,78*
COc1ccc(NC(=O)NC2CCCCCCC2)cc1,-4,10,nt,0,-2,3
C=CCN(c1ccccc1)S(=O)(=O)c1cccc(C(=O)NC2CCN(Cc3ccccc3)CC2)c1,96,3,nt,0,61*,12
CCN1CCN(c2ccc(NC(=O)c3ccc(Cl)c(N4CCCC4=O)c3)cc2)CC1,-9,-2,nt,0,6,4
CCN(CC)CCNC(=O)Cn1ncc2ccccc2c1=O,776*,-5,nt,0,-3,2
O=C(/C=C/c1ccccc1)C1=C(O)C(=O)N(CCO)C1c1ccc2c(c1)OCO2 (configuration not stated),1,-14,-9,0,-3,-4
CCc1ccc(N(CC)C(=O)c2ccc3c(Cl)c4c(nc3c2)CCC4)cc1,69,nt,91*,0,22,9
Cc1cccn2cc(COc3cccc([N+](=O)[O-])c3)nc12,-4,8,-6,1,-14,nt
Cc1ccc(OCCCCn2cnc3ccccc32)cc1,19,2,65*,0,19,11
CCOc1ccc(Nc2ncnc3ccc([N+](=O)[O-])cc23)cc1,-9,7,20,0,59*,0
CC(C)(C)c1ccc(OCc2ccc(C(=O)N/N=C3\CC4CC=CC34)cc2)cc1 (configuration not stated),-14,42,72*,0,4,0
SMILES,SUMO Mot1 rescue,CSC inhib,WT yeast gro inh,Efflux pump mplx,T cruzi repl,Beta cell apopt
O=C(CSc1nnc(CNC(=O)c2ccco2)o1)Nc1cccc(Cl)c1,77,-7,nt,0,-14,-3
O=C(NNc1ccccc1Br)C(O)(c1cccc(C(F)(F)F)c1)c1cccc(C(F)(F)F)c1,-11,12,-3,0,44,125*
COCc1ccc(CN2CCC(n3nccc3NC(=O)C(OC)c3ccccc3)CC2)o1 (configuration not stated),1,-9,nt,1,-6,-1
COc1cccc(/C=N/N2CCN(c3ccncc3S(=O)(=O)N3CCCCC3)CC2)c1,-16,-7,3,0,66*,1
Cc1ccc(-c2nnc(-c3ccccc3)c(N3CCOCC3)n2)cc1,-5,12,17,0,40,1
N#CC1=C(SCC(=O)c2ccc(Cl)cc2)NC2=C(C(=O)CCC2)C1c1ccco1 (configuration not stated),96,93*,18,0,20,8
C=CCc1cccc(/C=N/NC(=O)CCC(=O)Nc2ccc(C)cc2)c1O,20,9,-8,0,41,90*
COc1ccc(OC)c2sc(N3CCN(C(=O)c4ccc([N+](=O)[O-])s4)CC3)nc12,-7,-11,nt,0,67*,nt
Cc1cc(C(C)(C)C)ccc1OCCOCCN1CCCC1,14,54,20,0,55*,-3
CC1CCC2(CC1)NC(=O)N(CC(=O)Nc1ccc3c(c1)OCCO3)C2=O (configuration not stated),-8,-21,-2,0,1,-3
O=C/C=C/c1c(-c2ccccc2)cc2oc3ccccc3cc1-2,9,98*,nt,0,-7,1
O=C1C2CCCCC2C(=O)N1c1ccc(S(=O)(=O)Nc2ncccn2)cc1 (configuration not stated),7,6,nt,-3,-16,-2
C[C@H](NC(=O)c1ccco1)C(=O)Nc1cc(S(=O)(=O)N2CCCC2)ccc1OCC(F)(F)F,-6,-16,nt,0,nt,-3
CCOc1ccc(NC(=O)C(C)Oc2ccccc2C(=O)Nc2ccc(C)c(Cl)c2)cc1 (configuration not stated),24,56,3,0,72*,3
Cc1ccc(C(C)NC(=S)NC2CCCCC2)c(C)c1 (configuration not stated),-10,7,nt,0,3,7
O=C(Nc1ccc(N2CCCCC2)c(Cl)c1)c1ccc2c(c1)OCCO2,32,-9,69*,0,7,8
O=C(COC(=O)CNC(=O)c1ccc(Cl)cc1)Nc1ccc2c(c1)OCCO2,-21,-8,5,0,12,-7
COc1cccc(C(=O)Nc2ccc(-c3nc4ccccc4o3)c(O)c2)c1,-4,22,13,0,19,10
CC(C)CCNC(=O)C(c1ccc(O)cc1)N(Cc1cccs1)C(=O)C1COc2ccccc2O1 (configuration not stated),8,3,18,0,64*,nt
